# Assay results pooled from the literature.
# Each line is one published result; the experiments were not run side by side.
# Target: cAMP-dependent protein kinase catalytic subunit beta (PRKACB, Homo sapiens, UniProt P22694)
Compound,effect on,technique,tested at,remaining binding [%]
O=C(c1ccc(Nc2ncc(Cl)c(-c3ccc(Cl)s3)n2)cc1)N1CCC(N2CCCC2)CC1,binding,competition with immobilised ligand,1 µM,100
Cc1nc(Cc2cccc(C(F)(F)F)c2)sc1-c1ccc(C(N)=O)nc1,cell-free assay,competition with immobilised ligand,1 µM,92
CN(C)c1nccc(-c2cnn3ncccc23)n1,binding,competition with immobilised ligand,1 µM,76
Nc1ncc2c(n1)-c1c([nH]c3ccc(C#CC4CC4)cc13)CCCC2,binding,competition with immobilised ligand,1 µM,86
O=C(NCCCC1CCCCC1)c1ccc(CNC(=O)c2cnn(-c3ccccc3)c2C(F)(F)F)cc1,cell-free assay,competition with immobilised ligand,0.1 µM,100
COc1cnc(Nc2cccc(S(N)(=O)=O)c2)nc1N1CCN(c2ccccc2)CC1,binding,competition with immobilised ligand,1 µM,85
NS(=O)(=O)c1cc(NC(=O)Cc2ccccc2)ccc1Oc1cccc(Cl)c1,cell-free assay,competition with immobilised ligand,1 µM,100
C[C@H]1CCN(c2nccc(-c3cnn4ncccc34)n2)C1,binding,competition with immobilised ligand,1 µM,99
O=C(Nc1c[nH]nc1C(=O)NC1CCNCC1)c1cc(F)cc(F)c1,binding,competition with immobilised ligand,1 µM,100
c1cncc(-c2cccc(Nc3nccc(NC4CCCCC4)n3)c2)c1,binding,competition with immobilised ligand,10 µM,56
COc1cc(-c2cn(C3CCc4c(F)cccc4N(CC(F)(F)F)C3=O)nn2)ccc1-n1cnc(C)c1 (centres unmarked),cell-free assay,competition with immobilised ligand,1 µM,95
CNC(=O)[C@@H]1CC[C@@H](n2c(-c3ccc4cnccc4c3)nc3ccc(C(=O)NCc4cccc(C(N)=O)c4)cc32)C1,binding,competition with immobilised ligand,1 µM,100
O=C(c1ccc(Nc2nccc(-c3cc4ccccc4s3)n2)cc1)N1CCC(N2CCCC2)CC1,binding,competition with immobilised ligand,1 µM,100
CS(=O)(=O)N1CCCC(NC(=O)[C@H](CCC2CCCCC2)NC(=O)c2ccc(CNc3ncnc4c3nnn4-c3ccccc3)cc2)C1 (some centres unmarked),cell-free assay,competition with immobilised ligand,0.1 µM,92
CN(C)c1nccc(-c2cnc3ncccn23)n1,binding,competition with immobilised ligand,1 µM,82
COc1ccc2c(O[C@@H]3C[C@H]4C(=O)N[C@]5(C(=O)O)CC5/C=C\CCCCC[C@H](NC(=O)OC5CCCC5)C(=O)N4C3)cc(-c3csc(NC(=O)C(C)C)n3)nc2c1C (some centres unmarked),cell-free assay,competition with immobilised ligand,1 µM,100
CN(CCCC(F)(F)F)c1nccc(-c2cnn3ncccc23)n1,binding,competition with immobilised ligand,1 µM,100
C[C@@H](c1ccc(-n2cnc3c(N)ncnc32)cc1)N1CCc2nn(C)c(Cc3ccccc3)c2C1=O,binding,competition with immobilised ligand,0.1 µM,100
CN(c1nccc(-c2cnn3ncccc23)n1)C1CC1,binding,,1 µM,99
O=C(c1ccc(Nc2ncc(Cl)c(-c3cc4ccccc4s3)n2)cc1)N1CCC(N2CCCC2)CC1,binding,competition with immobilised ligand,1 µM,98
